In ChEMBL document CHEMBL3120102, “Structure-based design, synthesis and biological evaluation of novel anthra[1,2-d]imidazole-6,11-dione homologues as potential antitumor agents” (2013):

Tests used:
Type in all cases: functional
SK-MEL-5 = assay: Cytotoxicity against human SK-MEL-5 cells assessed as growth inhibition after 48 hrs by SRB assay
How it was run: (§1)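 NCI 60-cell-line screen, five-dose stage: each cell line exposed for 48 h to five concentrations spanning five log steps; cellular protein measured by sulforhodamine B colorimetry. A time-zero cell control and plates without drug are used to derive GI50, TGI and LC50 from log-concentration dose-response curves.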

ACHN = assay: Cytotoxicity against human ACHN cells assessed as growth inhibition after 48 hrs by SRB assay
How it was run: (§2)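 NCI 60-cell-line five-dose screen at […]. Drug exposure was 48 h, followed by sulforhodamine B protein staining. GI50, TGI and LC50 were calculated against a time-zero control and untreated plates, with dose–response curves plotted from log10 concentration.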

OVCAR-3 = assay: Cytotoxicity against human OVCAR3 cells assessed as cell growth at 10 uM after 48 hrs by SRB assay; conditions: OVCAR-3, 48 h, read-out: Activity
How it was run: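 First stage of the NCI 60 human tumour cell line screen: a single dose is tested against every line. Cell growth is read as cellular protein by sulforhodamine B colorimetry after 48 h of drug exposure, with reference to a time-zero control and to untreated plates.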

[1] = (§3) Cytotoxicity against human UACC257 cells assessed as growth inhibition after 48 hrs by SRB assay; conditions: UACC-257, 48 h
How it was run: (§4)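 NCI 60-cell-line screen, two stages. Five-dose testing at […]. Cellular protein measured by sulforhodamine B colorimetry after 48 h drug exposure. A time-zero control and drug-free plates are used to derive GI50, TGI and LC50 from dose-response curves plotted as log10 concentration per cell line.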

UACC-257 = assay: as §3; how it was run: as §4
A549 = assay: Cytotoxicity against human A549 cells assessed as growth inhibition after 48 hrs by SRB assay; how it was run: as §2
SW-620 = assay: Cytotoxicity against human SW620 cells assessed as growth inhibition after 48 hrs by SRB assay; how it was run: as §4
SNB-75 = assay: Cytotoxicity against human SNB75 cells assessed as growth inhibition after 48 hrs by SRB assay; how it was run: as §4
RPMI-8226 = assay: Cytotoxicity against human RPMI8226 cells assessed as growth inhibition after 48 hrs by SRB assay; how it was run: as §1
NCI-H522 = assay: Cytotoxicity against human NCI-H522 cells assessed as growth inhibition after 48 hrs by SRB assay; how it was run: as §1
SR = assay: Cytotoxicity against human SR cells assessed as growth inhibition after 48 hrs by SRB assay; how it was run: as §4
[2] = (§5) Cytotoxicity against human Hs578T cells assessed as growth inhibition after 48 hrs by SRB assay; conditions: Hs-578T; how it was run: as §2
Hs-578T = assay: as §5; how it was run: as §2
DU-145 = assay: Cytotoxicity against human DU145 cells assessed as growth inhibition after 48 hrs by SRB assay; how it was run: as §2
SF-539 = assay: Cytotoxicity against human SF539 cells assessed as growth inhibition after 48 hrs by SRB assay; how it was run: as §1
HL-60(TB) = assay: Cytotoxicity against human HL-60(TB) cells assessed as growth inhibition after 48 hrs by SRB assay
How it was run: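 NCI 60-cell panel five-concentration stage (0.01, 0.1, 1, 10, 100) in HL-60(TB). Cellular protein was measured by sulforhodamine B colorimetry after 48 h of exposure. A time-zero cell control and untreated plates allowed calculation of GI50, TGI and LC50. These were read from log10 concentration dose-response curves.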

MOLT-4 = assay: Cytotoxicity against human MOLT4 cells assessed as growth inhibition after 48 hrs by SRB assay; how it was run: as §1
TK-10 = assay: Cytotoxicity against human TK10 cells assessed as growth inhibition after 48 hrs by SRB assay; how it was run: as §4
SK-MEL-28 = assay: Cytotoxicity against human SK-MEL-28 cells assessed as growth inhibition after 48 hrs by SRB assay; how it was run: as §1
SF-295 = assay: Cytotoxicity against human SF295 cells assessed as growth inhibition after 48 hrs by SRB assay; how it was run: as §1
[3] = Cytotoxicity against human Hs578T cells assessed as cell growth at 10 uM after 48 hrs by SRB assay; conditions: Hs-578T, read-out: Activity
NCI-H226 = assay: Cytotoxicity against human NCI-H226 cells assessed as growth inhibition after 48 hrs by SRB assay; how it was run: as §1
786-0 = assay: Cytotoxicity against human 786-0 cells assessed as growth inhibition after 48 hrs by SRB assay; how it was run: as §2
OVCAR-8 = assay: Cytotoxicity against human OVCAR8 cells assessed as growth inhibition after 48 hrs by SRB assay; how it was run: as §1
NCI-H460 = assay: Cytotoxicity against human NCI-H460 cells assessed as growth inhibition after 48 hrs by SRB assay; how it was run: as §1
SK-MEL-2 = assay: Cytotoxicity against human SK-MEL-2 cells assessed as growth inhibition after 48 hrs by SRB assay; how it was run: as §1
[4] = (§6) Cytotoxicity against human UO31 cells assessed as growth inhibition after 48 hrs by SRB assay; conditions: UO-31, 48 h; how it was run: as §4
UO-31 = assay: as §6; how it was run: as §4
[5] = read-out: LC50 (the source's name)

CCSc1nc2ccc3c(c2[nH]1)C(=O)c1ccccc1C3=O
growth inhibition (GI) (SK-MEL-5): Dose-dependent effect | GI50 (SK-MEL-5; SK-MEL-5, 48 h): 33.6 µM | LC50 (concentration killing 50% of cells relative to time zero) (SK-MEL-5; SK-MEL-5, 48 h): > 100 µM | TGI (SK-MEL-5; SK-MEL-5, 48 h): > 100 µM | GI50 (ACHN): 5.09 µM | TGI (ACHN): > 100 µM | growth inhibition (GI) (ACHN): Dose-dependent effect | CC50 (ACHN; [5]): > 100 µM | growth at 10 µM (OVCAR-3): 69.3% | GI50 [1]: > 100 µM | LC50 [1]: > 100 µM | TGI [1]: > 100 µM | growth inhibition (GI) (UACC-257): Dose-dependent effect | growth inhibition (GI) (A549): Dose-dependent effect | GI50 (A549; A549, 48 h): 9.67 µM | LC50 (concentration killing 50% of cells) (A549; A549, 48 h): > 100 µM | TGI (A549; A549, 48 h): > 100 µM | growth inhibition (GI) (SW-620): Dose-dependent effect | GI50 (SW-620; SW-620, 48 h): > 100 µM | LC50 (SW-620; SW-620, 48 h): > 100 µM | TGI (SW-620; SW-620, 48 h): > 100 µM | growth inhibition (GI) (SNB-75): Dose-dependent effect | GI50 (SNB-75; SNB-75, 48 h): 10.1 µM | LC50 (SNB-75; SNB-75, 48 h): > 100 µM | TGI (SNB-75; SNB-75, 48 h): 84.9 µM | growth inhibition (GI) (RPMI-8226): Dose-dependent effect | GI50 (RPMI-8226; RPMI-8226, 48 h): 2.83 µM | LC50 (concentration causing 50% net cell kill) (RPMI-8226; RPMI-8226, 48 h): > 100 µM | TGI (RPMI-8226; RPMI-8226, 48 h): > 100 µM | growth inhibition (GI) (NCI-H522): Dose-dependent effect | GI50 (NCI-H522; NCI-H522, 48 h): 4.07 µM | TGI (NCI-H522; NCI-H522, 48 h): > 100 µM | CC50 (NCI-H522; NCI-H522, 48 h, read-out: LC50 (the source's name)): > 100 µM | GI50 (SR): 2.36 µM | LC50 (50% lethal concentration) (SR): > 100 µM | TGI (SR): > 100 µM | growth inhibition (GI) (SR): Dose-dependent effect | GI50 [2]: 5.12 µM | TGI [2]: > 100 µM | CC50 [2, 5]: > 100 µM | growth inhibition (GI) (Hs-578T): Dose-dependent effect | growth inhibition (GI) (DU-145): Dose-dependent effect | GI50 (DU-145; DU-145, 48 h): 7.02 µM | TGI (DU-145; DU-145, 48 h): > 100 µM | CC50 (DU-145; DU-145, 48 h, read-out: LC50 (the source's name)): > 100 µM | growth inhibition (GI) (SF-539): Dose-dependent effect | GI50 (SF-539; SF-539, 48 h): 22.9 µM | TGI (SF-539; SF-539, 48 h): > 100 µM | CC50 (SF-539; SF-539, 48 h, read-out: LC50 (the source's name)): > 100 µM | growth inhibition (GI) (HL-60(TB)): Dose-dependent effect | GI50 (HL-60(TB); HL-60, 48 h): 5.26 µM | LC50 (HL-60(TB); HL-60, 48 h): > 100 µM | TGI (HL-60(TB); HL-60, 48 h): > 100 µM | growth inhibition (GI) (MOLT-4): Dose-dependent effect | GI50 (MOLT-4; MOLT-4, 48 h): 4.05 µM | LC50 (50% lethal concentration) (MOLT-4; MOLT-4, 48 h): > 100 µM | TGI (MOLT-4; MOLT-4, 48 h): > 100 µM | growth inhibition (GI) (TK-10): Dose-dependent effect | GI50 (TK-10; TK-10, 48 h): 7.4 µM | LC50 (TK-10; TK-10, 48 h): > 100 µM | TGI (TK-10; TK-10, 48 h): > 100 µM | growth inhibition (GI) (SK-MEL-28): Dose-dependent effect | GI50 (SK-MEL-28; SK-MEL-28, 48 h): 43.6 µM | LC50 (SK-MEL-28; SK-MEL-28, 48 h): > 100 µM | TGI (SK-MEL-28; SK-MEL-28, 48 h): > 100 µM | growth inhibition (GI) (SF-295): Dose-dependent effect | GI50 (SF-295; SF-295, 48 h): 4.17 µM | LC50 (SF-295; SF-295, 48 h): > 100 µM | TGI (SF-295; SF-295, 48 h): 47.4 µM | growth at 10 µM [3]: 85.4% | growth inhibition (GI) (NCI-H226): Dose-dependent effect | GI50 (NCI-H226; NCI-H226, 48 h): 14.2 µM | LC50 (NCI-H226; NCI-H226, 48 h): > 100 µM | TGI (NCI-H226; NCI-H226, 48 h): > 100 µM | growth inhibition (GI) (786-0): Dose-dependent effect | GI50 (786-0; 786-0, 48 h): 46.7 µM | LC50 (concentration causing 50% net cell kill) (786-0; 786-0, 48 h): > 100 µM | TGI (786-0; 786-0, 48 h): > 100 µM | growth inhibition (GI) (OVCAR-8): Dose-dependent effect | GI50 (OVCAR-8; OVCAR-8, 48 h): 15.1 µM | LC50 (OVCAR-8; OVCAR-8, 48 h): > 100 µM | TGI (OVCAR-8; OVCAR-8, 48 h): > 100 µM | growth inhibition (GI) (NCI-H460): Dose-dependent effect | GI50 (NCI-H460; NCI-H460, 48 h): 5.49 µM | LC50 (NCI-H460; NCI-H460, 48 h): > 100 µM | TGI (NCI-H460; NCI-H460, 48 h): > 100 µM | growth inhibition (GI) (SK-MEL-2): Dose-dependent effect | GI50 (SK-MEL-2; SK-MEL-2, 48 h): 5.1 µM | LC50 (50% lethal concentration) (SK-MEL-2; SK-MEL-2, 48 h): > 100 µM | TGI (SK-MEL-2; SK-MEL-2, 48 h): > 100 µM | GI50 [4]: 3.31 µM | LC50 [4]: > 100 µM | TGI [4]: > 100 µM | growth inhibition (GI) (UO-31): Dose-dependent effect
